# This is a sample that favours compounds with a hit; in the whole collection about 3.9% have one here.
# CRFR2-BP antag: antagonists of CRF-BP/CRF-R2 complex, primary screen, cell-based, HEK293, calcium dye fluorescence, uHTS; CRF-induced calcium fluorescence; inhibition, % at 11.8 µM; actives 0.59% (n = 350,000); AID 588475, 2011;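 active = inhibition of the ligand-induced calcium signal above about 50% at the single tested concentration, limit read from the data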
# TMEM16A inh: TMEM16A chloride channel inhibitors, primary screen, cell-based, HTS. Anoctamin-1 (Mus musculus), Q8BHY3. HEK293 TMEM16A/YFP iodide influx fluorescence, ionomycin. normalized B-score (activity score, 25-100; higher = stronger inhibition) at 10 µM. actives 1.2% (n = 310,000);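 active = ratio plate-corrected score three or more library SD toward inhibition, starting fluorescence score within five deviations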;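 also: score derived from kinetic fluorescence span divided by baseline fluorescence per well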
# Target sequence (Q8BHY3 whole entry, looked up): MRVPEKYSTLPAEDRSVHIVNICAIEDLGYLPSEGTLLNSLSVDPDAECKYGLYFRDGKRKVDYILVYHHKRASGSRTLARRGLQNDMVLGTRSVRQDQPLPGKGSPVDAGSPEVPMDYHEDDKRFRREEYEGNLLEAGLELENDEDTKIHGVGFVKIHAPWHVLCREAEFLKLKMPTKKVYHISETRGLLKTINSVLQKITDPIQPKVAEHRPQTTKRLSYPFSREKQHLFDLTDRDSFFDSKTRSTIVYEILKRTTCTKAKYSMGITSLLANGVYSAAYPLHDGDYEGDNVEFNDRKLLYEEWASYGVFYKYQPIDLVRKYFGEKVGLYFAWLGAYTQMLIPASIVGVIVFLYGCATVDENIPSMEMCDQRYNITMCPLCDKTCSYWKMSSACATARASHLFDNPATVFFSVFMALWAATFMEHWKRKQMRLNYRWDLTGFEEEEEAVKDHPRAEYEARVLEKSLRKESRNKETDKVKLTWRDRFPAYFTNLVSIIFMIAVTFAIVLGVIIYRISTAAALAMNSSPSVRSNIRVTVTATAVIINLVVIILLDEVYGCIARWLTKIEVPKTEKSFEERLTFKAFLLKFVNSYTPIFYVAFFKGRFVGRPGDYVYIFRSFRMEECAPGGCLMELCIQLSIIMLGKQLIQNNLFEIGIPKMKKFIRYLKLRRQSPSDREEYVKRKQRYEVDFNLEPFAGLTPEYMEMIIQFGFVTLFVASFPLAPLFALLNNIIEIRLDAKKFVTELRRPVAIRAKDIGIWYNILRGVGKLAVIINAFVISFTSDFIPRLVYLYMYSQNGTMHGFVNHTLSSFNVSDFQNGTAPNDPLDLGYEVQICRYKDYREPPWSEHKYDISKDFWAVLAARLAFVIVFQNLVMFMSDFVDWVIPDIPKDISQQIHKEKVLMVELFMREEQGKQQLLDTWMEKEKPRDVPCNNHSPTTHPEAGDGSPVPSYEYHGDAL
# TAAR1 antag: human TAAR1 antagonists, primary screen, Fluo-8 calcium fluorescence, CHO RD-HGA16 cells | inhibition, % at 3 µM | Trace amine-associated receptor 1 (Homo sapiens), Q96RJ0 | actives 1.5% (n = 360,000) | antagonist | AID 624466, 2012;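 active = inhibition above a per-plate cutoff, the mean inhibition of test compounds on that plate plus 3 SD, cut at about 49% in these data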;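 also: 0% = DMSO plus EC80 beta-PEA response and 100% = DMSO alone without agonist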
#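 Test system: hTAAR1-expressing CHO RD-HGA16 cells, Gα16-coupled; Probe or stimulus: EC80 β-phenethylamine stimulus; Compound dosing: single nominal final test compound concentration of 3 µM; Timing: 140 s kinetic read after compound, 140 s after agonist; Signal: Fluo-8 calcium-sensitive fluorescence; Measure: % inhibition of agonist calcium response; Controls: DMSO and EC80 PEA controls.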
# CRFR2-BP ag: agonists of CRF-BP/CRF-R2 complex, primary screen, cell-based, HEK293, calcium dye fluorescence, uHTS | actives 0.46% (n = 350,000) | calcium dye fluorescence (FLIPR); percent of saturating CRF peptide response | activation, % at 13.2 µM | CRF-binding protein / CRF receptor 2 complex (human);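 active = activation of at least 50%, plus an integration ratio under a set limit after plate pattern correction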;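 also: plate controls were neutral control wells without compound for no effect and CRF at EC100 for full effect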
# ANO1 activ: TMEM16A chloride channel activators or potentiators, primary screen, cell-based, HTS | Anoctamin-1 (Mus musculus), Q8BHY3 | HEK293 TMEM16A/YFP-H148Q/I152L, iodide quench fluorescence; active compounds read low | actives 0.3% (n = 340,000) | B-score at 10 µM;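 active = fluorescence-ratio B-score plate-corrected deviation score at least 3 library SD below zero, with starting fluorescence score within 5 deviations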;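 also: channel opened by trigger with iodide after compound preincubation; score built on the fluorescence ratio of max minus min over baseline; more negative score means more quench and so TMEM16A activation or potentiation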
# TAAR1 ag: human TAAR1 agonists, primary screen, Fluo-8 calcium fluorescence, CHO RD-HGA16 cells; Trace amine-associated receptor 1 (Homo sapiens), Q96RJ0; vehicle wells 0%, saturating PEA agonist 100%; activation, % at 3 µM; actives 0.99% (n = 360,000);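 active = activation above the mean activation of all test compounds in the run plus 3 SD, cut at about 38% in these data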
#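 Test system: RD-HGA16 (CHO) cells co-expressing Gα16 and hTAAR1 / Benchmarks: DMSO vehicle as 0%, PEA at EC100 as 100% / Repeats: no replicates (n 1) / Measure: % activation from peak over basal fluorescence ratio, DMSO-to-PEA scaled / Timing: 17-24 h plating, Fluo-8 75 min 37 °C, 30 min RT / Technique: kinetic Fluo-8 calcium fluorescence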
# * = called active by the depositor; i = inactive; nt = no result shown; ! = a repeat was not active.
SMILES,CRFR2-BP antag,TMEM16A inh,TAAR1 antag,CRFR2-BP ag,ANO1 activ,TAAR1 ag
Cc1ccc(Cn2nnc3c(=O)[nH]c(C4CCN(S(=O)(=O)c5ccccc5)CC4)nc32)cc1,22,i,nt,-7,i,nt
C[C@@H]1CN([C@H](C)CO)C(=O)CCCn2nncc2CO[C@H]1CN(C)C(=O)Cc1ccccc1,-13,nt,6,6,nt,0
O=C(O)CCC(=O)Nc1nnc(C(F)(F)F)s1,4,i,6,2,i,-1
COc1ccc(-n2c(C)cc(/C=C3/SC(=S)N(C)C3=O)c2C)cc1,-47,i,-9,58*,i,2
Cc1cccc(NC(=O)c2ccc(Cl)c(S(=O)(=O)N3CCc4ccccc43)c2)n1,2,nt,16,2,i,2
OCCN1CCN(CC(O)COc2ccc(C34CC5CC(CC(C5)C3)C4)cc2)CC1 (stereo not given),-12,i,-6,-1,i,20
O=S(=O)(Nc1nc2ccccc2nc1Nc1ccc2c(c1)OCCO2)c1cccs1,11,25*,12,6,i,4
Nc1nc2c(s1)CC(c1ccccc1)CC2 (stereo not given),-13,25*,1,-1,i,10
CCOC(=O)c1ccc(NC(=O)COc2ccc(CNCCO)cc2OCC)cc1,-8,i,1,0,i,5
CC(Sc1nc(N)cc(N)n1)C(=O)NCCC1=CCCCC1 (stereo not given),1,nt,15,-1,i,38*
CC(C)N(Cc1nc(-c2ccccc2)no1)C(=O)c1ccc(Cl)cc1,-13,i,-24,4,i,0
COc1ccc(N/N=C(/N=Nc2nc(C)cc(=O)[nH]2)c2ccccc2)cc1,57*,i,20,8,i,2
NS(=O)(=O)c1ccc(CCNC(=O)COC(=O)/C=C/c2cc(Br)ccc2F)cc1,-29,nt,12,25,nt,8
Cc1cc(C)nc(NS(=O)(=O)c2ccc(NC(=O)c3cccs3)cc2)n1,-34,i,-1,-2,i,12
Cc1ccc(O)c(C(=O)c2cc(C(=O)NCCc3ccccc3)c(=O)n(CCc3ccccc3)c2)c1,32,i,58*,5,i,4
CC(=O)c1c[nH]c(C(=O)NCC2CCCO2)c1 (stereo not given),-10,i,2,1,i,7
O=C(CSc1nnc(-c2ccccc2)o1)N1CCCCC1,-2,i,-1,0,i,1
CCc1nc2ccc(C(=O)NCCOc3ccc(OC)cc3)cn2c1N(C)Cc1ccc(OC)cc1,nt,nt,43,nt,nt,0
Cc1c(Cl)c([N+](=O)[O-])nn1Cc1ccc(C(=O)N/N=C\c2ccccn2)o1,11,i,-18,-1,i,7
CCOC(=O)N1CCN(C(=O)CCCn2nnnc2CN2CCC(C)CC2)CC1,3,i,-23,0,i,0
Cc1cc2nc3s/c(=C/c4ccc(-c5ccccc5C(=O)O)o4)c(=O)n3c2cc1C,-101,i,4,141*,i,5
NC(=O)COC(=O)c1ccccc1SCC(=O)NC1CCCCCC1,4,i,-12,-1,i,5
CCN1CCN(Cc2ccc(NC(=O)c3cc(NC(=O)c4cc5cccc(OC)c5o4)cc(OC)c3)cc2C(F)(F)F)CC1,-2,i,59*!,-1,i,11
Cc1nn(-c2ccccc2)nc1CNC(=O)c1ncoc1-c1ccccc1,-5,i,-4,5,-5.6*,2
CC(=O)N(Cc1ccco1)c1nc(C(=O)Nc2ccc(Cl)cc2)c(C)s1,65*,i,-9,3,i,-2
SMILES,CRFR2-BP antag,TMEM16A inh,TAAR1 antag,CRFR2-BP ag,ANO1 activ,TAAR1 ag
CCN1C(=O)C(=O)N(Cc2ccc(OC)c(F)c2)C1=O,84*,i,0,0,i,-1
CCN(CC)c1ccc(N=Cc2ccc(N(CC)CC)cc2O)cc1,-125,i,-6,94*,i,11
Cc1ccccc1C(=O)N1CCc2cc(-c3csc(NC(=O)CN4CCCC4)n3)ccc21,-8,25*,11,1,i,7
COc1ccc(N(C)S(=O)(=O)c2cccc(C(=O)NCC3CCCCC3)c2)cc1,33,nt,-10,-3,-37*,3
C=CCN=C1CCCc2c1[nH]c1ccc(C)cc21,11,i,9,-1,i,4
NC(c1csc(Nc2nncc3ccccc23)n1)C1CCCCC1 (stereo not given),nt,nt,9,nt,nt,36
Cc1cc(C)nc(N2CCC(CNC(=O)CCc3ccccc3)CC2)n1,6,i,9,-2,-7.7*,12
O=C(/C=C/c1ccco1)OCc1nnc(-c2ccc(Cl)cc2)o1,87*,i,-16,1,i,0
Cc1ccc(NC(=O)CC2SC(=O)N(c3ccccc3)C2=O)cc1 (stereo not given),89*,i,-1,2,i,23
O=C(CNC(=O)c1ccccc1)N/N=C/C=C/c1ccccc1,4,i,21,-6,i,42*
CCCCn1c(SCC(=O)Nc2nnc(C)s2)nnc1-c1ccncc1,-7,i,-13,10,i,10
COc1ccccc1N(CC(=O)NCCSCc1ccccc1)S(=O)(=O)c1ccccc1,31,nt,65*,0,nt,7
CC(=O)c1ccc(NC(=O)C(C)OC(=O)c2ccc(Br)o2)cc1 (stereo not given),54*,nt,-18,3,i,4
CC(C)CNC(=O)/C=C/C=C/CCCC/C=C/c1ccc2c(c1)OCO2,6,nt,13,1,i,0
COc1ccc(O)c(/C=N/n2c(-c3ccco3)csc2=Nc2cccnc2)c1,10,i,49*,2,i,4
CCCCOC(=O)C1=C(C)NC(=O)NC1c1ccccc1 (stereo not given),5,i,-2,-4,i,-2
CN(C)CCN(Cc1ccccc1)c1ccnc(N(C)C)c1C#N,-18,i,-2,1,i,6
O=C(COC(=O)C1CCCN1C(=O)c1cccs1)Nc1ccc2c(c1)OCO2 (stereo not given),2,i,-6,1,-20*,4
